Test results reported in ChEMBL document CHEMBL1154352, “Toll-like receptor 7 selective synthetic oligoribonucleotide agonists: synthesis and structure-activity relationship studies” (J Med Chem, 2009).
Activity calls are given as the source filed them. The calls are words filed in the database; no cut-off is given here.

What was measured:
[1] = organism: Homo sapiens; assay: Ratio of human TLR7 activity to human TLR8 activity
Procedure, shortened: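 TLR7/TLR8 ratio computed from fold NF-κB (SEAP reporter) activation in HEK293 cells stably expressing human TLR7 versus TLR8, compounds at 50 μg/mL, 18 h exposure; representative of three independent experiments.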

[2] = target: T1, Toll-like receptor 7 (Homo sapiens) (UniProt Q9NYK1); assay: Activation of human TLR7 expressed in HEK293XL assessed as induction of NF-kappaB activity by reporter gene assay
T1 sequence (whole entry): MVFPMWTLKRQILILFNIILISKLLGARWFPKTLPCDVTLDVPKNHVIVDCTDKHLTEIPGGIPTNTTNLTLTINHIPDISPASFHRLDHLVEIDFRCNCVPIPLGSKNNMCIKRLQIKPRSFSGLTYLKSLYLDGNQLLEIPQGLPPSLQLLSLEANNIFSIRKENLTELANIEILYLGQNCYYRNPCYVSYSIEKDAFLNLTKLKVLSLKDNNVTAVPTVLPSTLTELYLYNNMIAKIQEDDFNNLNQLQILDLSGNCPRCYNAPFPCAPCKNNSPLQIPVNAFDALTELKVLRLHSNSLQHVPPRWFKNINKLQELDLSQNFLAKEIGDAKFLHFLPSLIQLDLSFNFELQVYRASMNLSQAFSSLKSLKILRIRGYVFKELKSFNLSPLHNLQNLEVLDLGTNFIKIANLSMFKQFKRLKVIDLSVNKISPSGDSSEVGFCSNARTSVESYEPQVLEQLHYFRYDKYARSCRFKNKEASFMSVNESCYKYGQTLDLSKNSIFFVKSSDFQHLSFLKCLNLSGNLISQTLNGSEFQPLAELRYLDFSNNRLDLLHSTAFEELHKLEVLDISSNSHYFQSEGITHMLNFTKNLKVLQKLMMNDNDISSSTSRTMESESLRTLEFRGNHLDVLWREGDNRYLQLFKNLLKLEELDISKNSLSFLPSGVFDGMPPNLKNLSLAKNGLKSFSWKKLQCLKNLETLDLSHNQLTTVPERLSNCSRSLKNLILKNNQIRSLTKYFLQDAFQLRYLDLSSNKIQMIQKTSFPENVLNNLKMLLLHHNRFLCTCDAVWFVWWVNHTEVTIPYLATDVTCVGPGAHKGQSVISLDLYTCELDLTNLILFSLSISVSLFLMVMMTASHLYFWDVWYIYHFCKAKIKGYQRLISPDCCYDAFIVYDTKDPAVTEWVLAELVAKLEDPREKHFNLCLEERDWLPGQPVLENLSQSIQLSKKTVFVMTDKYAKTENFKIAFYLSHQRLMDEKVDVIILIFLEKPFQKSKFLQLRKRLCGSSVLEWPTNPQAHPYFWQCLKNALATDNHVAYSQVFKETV
Procedure, shortened: (§1)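 HEK293 cells stably expressing human TLR7 or TLR8, transiently transfected with SEAP reporter plasmid; medium replaced, SIMRA compounds added, 18 h incubation. Supernatant SEAP measured by QuantiBlue; expressed as fold increase in NF-κB activity over PBS control. Tabulated data at 50 μg/mL, representative of three independent experiments.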

[3] = target: T2, Toll-like receptor 8 (Homo sapiens) (UniProt Q9NR97); assay: Activation of human TLR8 expressed in HEK293XL assessed as induction of NF-kappaB activity by reporter gene assay; procedure, shortened: as §1
T2 sequence (whole entry): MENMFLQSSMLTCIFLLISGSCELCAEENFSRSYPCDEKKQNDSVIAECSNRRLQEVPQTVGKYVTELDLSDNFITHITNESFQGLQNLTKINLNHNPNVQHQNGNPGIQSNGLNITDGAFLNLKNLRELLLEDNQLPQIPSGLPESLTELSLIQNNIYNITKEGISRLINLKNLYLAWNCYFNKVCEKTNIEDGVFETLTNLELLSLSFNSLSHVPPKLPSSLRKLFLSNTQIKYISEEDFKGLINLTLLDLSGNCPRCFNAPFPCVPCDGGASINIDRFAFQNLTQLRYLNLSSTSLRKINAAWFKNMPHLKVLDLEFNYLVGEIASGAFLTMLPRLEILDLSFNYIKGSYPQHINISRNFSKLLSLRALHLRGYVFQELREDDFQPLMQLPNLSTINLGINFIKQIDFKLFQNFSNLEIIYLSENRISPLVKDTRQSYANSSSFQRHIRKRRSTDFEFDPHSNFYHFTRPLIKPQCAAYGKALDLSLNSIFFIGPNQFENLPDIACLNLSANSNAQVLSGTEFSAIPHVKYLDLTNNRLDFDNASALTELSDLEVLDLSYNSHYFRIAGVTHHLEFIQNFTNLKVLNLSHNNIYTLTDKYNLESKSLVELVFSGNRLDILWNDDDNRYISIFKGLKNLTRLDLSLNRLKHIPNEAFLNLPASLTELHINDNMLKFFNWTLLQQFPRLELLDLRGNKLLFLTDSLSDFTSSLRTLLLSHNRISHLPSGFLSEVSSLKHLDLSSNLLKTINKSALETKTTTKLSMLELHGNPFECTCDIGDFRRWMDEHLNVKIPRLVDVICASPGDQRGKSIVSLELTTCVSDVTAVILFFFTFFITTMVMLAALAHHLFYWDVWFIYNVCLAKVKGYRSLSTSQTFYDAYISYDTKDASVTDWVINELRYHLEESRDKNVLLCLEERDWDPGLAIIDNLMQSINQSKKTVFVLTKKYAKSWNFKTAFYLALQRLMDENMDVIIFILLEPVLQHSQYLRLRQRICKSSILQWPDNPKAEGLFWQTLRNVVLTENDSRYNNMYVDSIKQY

Activity [1]	Activity [2]	Activity [3]	SMILES
Dose-dependent effect	inactive	inactive	Nc1ccn([C@@H]2O[C@H](COP(=O)(S)O[C@H]3[C@@H](O)[C@H](n4cnc5c(N)ncnc54)O[C@@H]3CO)[C@@H](OP(=O)(S)OC[C@H]3O[C@@H](n4ccc(=O)[nH]c4=O)[C@H](O)[C@@H]3OP(=O)(S)OC[C@H]3O[C@@H](n4ccc(=O)[nH]c4=O)[C@H](O)[C@@H]3OP(=O)(S)OC[C@H]3O[C@@H](n4cnc5c(=O)[nH]c(N)nc54)[C@H](O)[C@@H]3OP(=O)(S)OC[C@H]3O[C@@H](n4cnc5c(N)ncnc54)[C@H](O)[C@@H]3OP(=O)(S)OC[C@H]3O[C@@H](n4ccc(N)nc4=O)[C@H](O)[C@@H]3OP(=O)(S)OC[C@H]3O[C@@H](n4cnc5c(=O)[nH]c(N)nc54)[C@H](O)[C@@H]3OP(=O)(S)OC[C@H]3O[C@@H](n4cnc5c(N)ncnc54)[C@H](O)[C@@H]3OP(=O)(S)OC[C@H]3O[C@@H](n4ccc(=O)[nH]c4=O)[C@H](O)[C@@H]3OP(=O)(S)OC[C@H]3O[C@@H](n4ccc(=O)[nH]c4=O)[C@H](O)[C@@H]3OP(=O)(S)OCC(O)COP(=O)(S)O[C@H]3[C@@H](O)[C@H](n4ccc(=O)[nH]c4=O)O[C@@H]3COP(=O)(S)O[C@H]3[C@@H](O)[C@H](n4ccc(=O)[nH]c4=O)O[C@@H]3COP(=O)(S)O[C@H]3[C@@H](O)[C@H](n4cnc5c(N)ncnc54)O[C@@H]3COP(=O)(S)O[C@H]3[C@@H](O)[C@H](n4cnc5c(=O)[nH]c(N)nc54)O[C@@H]3COP(=O)(S)O[C@H]3[C@@H](O)[C@H](n4ccc(N)nc4=O)O[C@@H]3COP(=O)(S)O[C@H]3[C@@H](O)[C@H](n4cnc5c(N)ncnc54)O[C@@H]3COP(=O)(S)O[C@H]3[C@@H](O)[C@H](n4cnc5c(=O)[nH]c(N)nc54)O[C@@H]3COP(=O)(S)O[C@H]3[C@@H](O)[C@H](n4ccc(=O)[nH]c4=O)O[C@@H]3COP(=O)(S)O[C@H]3[C@@H](O)[C@H](n4ccc(=O)[nH]c4=O)O[C@@H]3COP(=O)(S)O[C@H]3[C@@H](O)[C@H](n4ccc(N)nc4=O)O[C@@H]3COP(=O)(S)O[C@H]3[C@@H](O)[C@H](n4cnc5c(N)ncnc54)O[C@@H]3CO)[C@H]2O)c(=O)n1 (stereo partly specified)
Dose-dependent effect	inactive	inactive	Nc1ccn([C@@H]2O[C@H](COP(=O)(S)O[C@H]3[C@@H](O)[C@H](n4cnc5c(N)ncnc54)O[C@@H]3CO)[C@@H](OP(=O)(S)OC[C@H]3O[C@@H](n4ccc(=O)[nH]c4=O)[C@H](O)[C@@H]3OP(=O)(S)OC[C@H]3O[C@@H](n4ccc(=O)[nH]c4=O)[C@H](O)[C@@H]3OP(=O)(S)OC[C@H]3O[C@@H](n4ccc5c(=O)[nH]c(N)nc54)[C@H](O)[C@@H]3OP(=O)(S)OC[C@H]3O[C@@H](n4cnc5c(N)ncnc54)[C@H](O)[C@@H]3OP(=O)(S)OC[C@H]3O[C@@H](n4cnc5c(N)ncnc54)[C@H](O)[C@@H]3OP(=O)(S)OC[C@H]3O[C@@H](n4cnc5c(=O)[nH]c(N)nc54)[C@H](O)[C@@H]3OP(=O)(S)OC[C@H]3O[C@@H](n4ccc(N)nc4=O)[C@H](O)[C@@H]3OP(=O)(S)OC[C@H]3O[C@@H](n4ccc(=O)[nH]c4=O)[C@H](O)[C@@H]3OP(=O)(S)OC[C@H]3O[C@@H](n4ccc(=O)[nH]c4=O)[C@H](O)[C@@H]3OP(=O)(S)OCC(O)COP(=O)(S)O[C@H]3[C@@H](O)[C@H](n4ccc(=O)[nH]c4=O)O[C@@H]3COP(=O)(S)O[C@H]3[C@@H](O)[C@H](n4ccc(=O)[nH]c4=O)O[C@@H]3COP(=O)(S)O[C@H]3[C@@H](O)[C@H](n4ccc(N)nc4=O)O[C@@H]3COP(=O)(S)O[C@H]3[C@@H](O)[C@H](n4cnc5c(=O)[nH]c(N)nc54)O[C@@H]3COP(=O)(S)O[C@H]3[C@@H](O)[C@H](n4cnc5c(N)ncnc54)O[C@@H]3COP(=O)(S)O[C@H]3[C@@H](O)[C@H](n4cnc5c(N)ncnc54)O[C@@H]3COP(=O)(S)O[C@H]3[C@@H](O)[C@H](n4cnc5c(=O)[nH]c(N)nc54)O[C@@H]3COP(=O)(S)O[C@H]3[C@@H](O)[C@H](n4ccc(=O)[nH]c4=O)O[C@@H]3COP(=O)(S)O[C@H]3[C@@H](O)[C@H](n4ccc(=O)[nH]c4=O)O[C@@H]3COP(=O)(S)O[C@H]3[C@@H](O)[C@H](n4ccc(N)nc4=O)O[C@@H]3COP(=O)(S)O[C@H]3[C@@H](O)[C@H](n4cnc5c(N)ncnc54)O[C@@H]3CO)[C@H]2O)c(=O)n1 (stereo partly specified)
